According to PMC2907921 (Cancer cell, 2010):

Experiments:
[1] = tested on: COX; details: ref Haanen, 2001; cited from earlier work
[2] = tested on: cancer cell lines (HepG2, ZR-75-1); test: PARP cleavage and caspase-8 activation by immunoblotting; type: cell-based
Outline: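 Immunoblot for PARP cleavage and cleaved caspase-8 (p43/p41). ZR-75-1 cells were exposed to TNFα and/or test compound (50 or 75 μM) for 6 hr. HepG2 cells in 1% FBS medium received TNFα 10 ng/ml and/or 75 μM compound for 4 hr. Some cells were pretreated with 1 μM SR11237 for 1 hr.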

[3] = molecular target: T1, RXRα LBD (Homo sapiens, UniProt P19793); test: Competition ligand-binding assay with [3H]9-cis-RA; details: Sulindac analogs
T1 sequence (P19793 227-458 limits assumed): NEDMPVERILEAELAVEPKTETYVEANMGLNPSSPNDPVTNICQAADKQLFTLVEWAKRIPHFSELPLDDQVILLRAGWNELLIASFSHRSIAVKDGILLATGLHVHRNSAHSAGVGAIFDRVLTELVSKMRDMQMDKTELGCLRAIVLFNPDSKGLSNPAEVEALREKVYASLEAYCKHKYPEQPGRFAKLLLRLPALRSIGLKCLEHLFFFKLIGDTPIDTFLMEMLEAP
Outline: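 Competitive binding: RXR ligand-binding domain incubated with [3H]-9-cis-RA, with or without unlabeled 9-cis-RA or test compound. Bound radioligand was quantified by liquid scintillation counting.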

[4] = tested on: AKT activation; test: AKT activation by immunoblotting; type: cell-based; details: 50 μM
Outline: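 Immunoblot for Ser473-phospho-AKT. Cells were serum-starved overnight and exposed to 100 μM test compound for 1 hr. In TNFα arms, cells were pretreated with compound (100 μM in A549, 50 μM in PC3) for 1 hr and then given TNFα 10 ng/ml for 30 min. Some cells were transfected with RXRα, RARγ or control siRNA for 48 hr beforehand. Compound was dissolved in DMSO.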

[5] = tested on: RXRα/Δ80 tumor; test: RXRα/Δ80 tumor growth in nude mice; type: in vivo, Nude mice (BALB/c); details: 60 mg/kg intraperitoneally, two weeks
[6] = tested on: prostaglandin E2 (PGE2) production, A549 cells; test: Prostaglandin E2 production; type: cell-based
Outline: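 A549 cells were stimulated with TNFα 10 ng/ml for 24 hr, then exposed to test compound for 30 min. PGE2 was measured by enzyme immunoassay kit and expressed as the ratio of PGE2 with compound to PGE2 with vehicle.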

[7] = tested on: HeLa/RXRα/1–134 and RXRα/Δ80 cells; test: Colony formation; type: cell-based; details: 25 μM
Outline: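 Clonogenic survival of HeLa stably expressing RXRα/1–134, and of SW480 or HCT116 stably expressing GFP-RXRα/Δ80. Cells were grown in 6-well plates for 5 days, then exposed to 25 μM test compound in 0.5% serum medium for 3 days. Colonies were fixed with 4% paraformaldehyde and stained with 0.1% crystal violet.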

[8] = molecular target: T2, tRXRα/p85α interaction (Homo sapiens, UniProt P19793); test: tRXRα/p85α interaction by co-immunoprecipitation; type: cell-based; details: A549 cells, 50 μM, absence or presence of TNFα
T2 sequence (P19793 81-462 limits assumed): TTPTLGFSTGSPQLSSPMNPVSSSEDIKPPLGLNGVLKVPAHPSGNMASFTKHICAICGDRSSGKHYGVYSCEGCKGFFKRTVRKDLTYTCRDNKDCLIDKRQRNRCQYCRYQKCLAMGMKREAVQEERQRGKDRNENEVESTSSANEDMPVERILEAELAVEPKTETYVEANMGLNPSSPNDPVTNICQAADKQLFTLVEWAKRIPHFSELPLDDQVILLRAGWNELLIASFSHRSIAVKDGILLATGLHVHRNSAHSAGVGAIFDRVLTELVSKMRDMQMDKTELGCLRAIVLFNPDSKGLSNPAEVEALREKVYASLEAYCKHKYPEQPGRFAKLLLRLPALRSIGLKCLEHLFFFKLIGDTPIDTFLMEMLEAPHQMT
Outline: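 Two co-immunoprecipitation set-ups in A549 cells. (a) Endogenous protein: cells received TNFα 10 ng/ml and/or 100 μM test compound for 30 min, then were immunoprecipitated with the C-terminal ΔN197 RXRα antibody and blotted for p85α. (b) Transfected Flag-p85α and Myc-RXRα/Δ80: cells were pretreated with 50 μM compound for 1 hr, then given TNFα for 30 min, and immunoprecipitated with anti-Flag.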

[9] = tested on: COX-1 and COX-2; test: COX Fluorescent Activity Assay; type: biochemical

## CC1=C(CC(=O)O)c2cc(F)ccc2/C1=C\c1ccc(S(C)(=O)=O)cc1 [sulindac sulfone]
[1]
  COX-inhibiting activity: no COX-inhibiting activity

## CC1=C(CC(=O)O)c2cc(F)ccc2/C1=C/c1ccc([S+](C)[O-])cc1 (centres unmarked) [sulindac sulfoxide]
[1]
  COX-inhibiting activity: no COX-inhibiting activity

## CC1=C(CC(=O)O)c2cc(F)ccc2/C1=C\c1ccc(C(C)C)cc1 [K-80003]
[2]; ZR-75-1 cells, K-80003 50 μM, Sulindac 75 μM, 6 hr
  PARP cleavage with TNFα, compared with Sulindac: more effective than Sulindac
[2]; various cancer cell lines
  PARP cleavage and caspase-8 activation, with TNFα: synergistically induced PARP cleavage and caspase-8 activation
[3]
  RXRα-binding activity: most potent
[4]
  Inhibition of RA- and TNFα-induced AKT activation, compared with Sulindac: much more effective than Sulindac
[5]
  Inhibition of RXRα/Δ80 tumor growth, compared with Sulindac: much more potent inhibitory effect than Sulindac
[6]
  Inhibition of constitutive and TNFα or IL-1β-induced PGE2 production: failed to inhibit
[7]
  Colony formation: almost completely suppressed
[8]
  Interaction of RXRα/Δ80 with p85α, compared with Sulindac: more potently inhibited
[9]
  Inhibition of COX activities: no detectable inhibition
